Source: ChEMBL document CHEMBL1955829, “Synthesis and biological evaluation of 4β-sulphonamido and 4β-[(4'-sulphonamido)benzamide]podophyllotoxins as DNA topoisomerase-IIα and apoptosis inducing agents” (2012)
Active and inactive are the calls of the source. No cut-off for these calls is given here.

Columns and labels:
[1] = molecular target: DNA topoisomerase 2-beta (Mus musculus) (UniProt Q64511); assay: Inhibition of topoisomerase 2beta in mouse embryonic fibroblasts after 1.5 hrs by comet assay; settings: concentration not given here
Sequence of DNA topoisomerase 2-beta (Mus musculus) (Q64511 whole entry): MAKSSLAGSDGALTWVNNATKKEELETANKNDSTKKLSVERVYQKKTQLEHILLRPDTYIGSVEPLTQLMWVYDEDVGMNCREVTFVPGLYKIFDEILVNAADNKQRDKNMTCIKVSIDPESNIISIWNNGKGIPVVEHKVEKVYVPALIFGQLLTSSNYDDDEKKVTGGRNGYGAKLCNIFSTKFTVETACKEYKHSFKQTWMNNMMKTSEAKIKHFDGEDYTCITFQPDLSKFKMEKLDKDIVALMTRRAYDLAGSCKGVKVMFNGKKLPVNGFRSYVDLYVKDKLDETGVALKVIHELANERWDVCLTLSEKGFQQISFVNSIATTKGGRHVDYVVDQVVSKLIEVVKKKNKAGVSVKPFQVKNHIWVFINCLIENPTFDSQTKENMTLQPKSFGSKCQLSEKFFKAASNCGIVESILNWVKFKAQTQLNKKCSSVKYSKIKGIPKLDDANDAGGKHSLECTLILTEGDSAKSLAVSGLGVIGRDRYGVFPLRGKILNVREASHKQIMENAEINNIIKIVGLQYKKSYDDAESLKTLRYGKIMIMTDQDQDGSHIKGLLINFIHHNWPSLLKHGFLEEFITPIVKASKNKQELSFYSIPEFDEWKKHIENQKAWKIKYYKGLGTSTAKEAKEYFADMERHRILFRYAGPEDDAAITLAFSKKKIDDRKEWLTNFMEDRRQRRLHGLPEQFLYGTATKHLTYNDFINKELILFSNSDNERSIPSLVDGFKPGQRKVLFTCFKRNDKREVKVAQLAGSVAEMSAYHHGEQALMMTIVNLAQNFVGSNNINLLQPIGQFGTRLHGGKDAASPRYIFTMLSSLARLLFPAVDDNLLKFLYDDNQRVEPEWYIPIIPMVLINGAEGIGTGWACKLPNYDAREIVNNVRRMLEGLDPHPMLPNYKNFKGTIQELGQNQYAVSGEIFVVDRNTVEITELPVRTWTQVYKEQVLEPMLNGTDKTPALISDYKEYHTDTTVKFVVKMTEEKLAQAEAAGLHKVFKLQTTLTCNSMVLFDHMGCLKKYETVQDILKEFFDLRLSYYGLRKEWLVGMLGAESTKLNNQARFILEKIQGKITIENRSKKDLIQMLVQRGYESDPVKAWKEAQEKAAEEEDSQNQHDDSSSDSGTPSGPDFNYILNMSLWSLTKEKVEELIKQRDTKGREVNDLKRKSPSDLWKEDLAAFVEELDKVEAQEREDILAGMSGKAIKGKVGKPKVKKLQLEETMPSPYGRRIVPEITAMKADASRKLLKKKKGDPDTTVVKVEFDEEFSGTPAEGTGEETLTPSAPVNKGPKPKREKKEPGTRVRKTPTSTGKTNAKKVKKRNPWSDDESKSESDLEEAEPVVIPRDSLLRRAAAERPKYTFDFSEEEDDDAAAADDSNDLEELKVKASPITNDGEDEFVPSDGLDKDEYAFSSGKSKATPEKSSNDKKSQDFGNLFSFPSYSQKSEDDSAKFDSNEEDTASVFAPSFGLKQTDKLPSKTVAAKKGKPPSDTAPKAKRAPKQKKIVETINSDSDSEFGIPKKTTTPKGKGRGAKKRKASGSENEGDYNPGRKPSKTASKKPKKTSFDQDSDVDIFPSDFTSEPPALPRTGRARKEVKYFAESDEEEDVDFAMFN

HOP-62 = assay: Growth inhibition of human HOP62 cells after 48 hrs by sulforhodamine B assay; format: functional; settings: HOP-62, 48 h
How it was run: (§1)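 Cells grown in DMEM with 10% FBS and 2 mM L-glutamine, plated at densities set by doubling time, and held 24 h before dosing. Exposure was 48 h to 0.1, 1, 10 and 100 µM in triplicate wells. Cells fixed with cold TCA (final 10%) 60 min at 4 °C and stained with 0.4% SRB 20 min. Bound dye eluted in 10 mM Tris base and read at 540 nm (690 nm reference). GI50 is the concentration giving 50% reduction in net protein gain versus control; values are the mean of three determinations.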

[2] = molecular target: T1, Serine/threonine-protein kinase Chk1 (Homo sapiens) (UniProt O14757); assay: Increase in Chk1 phosphorylation at Ser345 in human COLO205 cells after 24 hrs; format: cell-based; settings: COLO 205
T1 sequence (whole entry): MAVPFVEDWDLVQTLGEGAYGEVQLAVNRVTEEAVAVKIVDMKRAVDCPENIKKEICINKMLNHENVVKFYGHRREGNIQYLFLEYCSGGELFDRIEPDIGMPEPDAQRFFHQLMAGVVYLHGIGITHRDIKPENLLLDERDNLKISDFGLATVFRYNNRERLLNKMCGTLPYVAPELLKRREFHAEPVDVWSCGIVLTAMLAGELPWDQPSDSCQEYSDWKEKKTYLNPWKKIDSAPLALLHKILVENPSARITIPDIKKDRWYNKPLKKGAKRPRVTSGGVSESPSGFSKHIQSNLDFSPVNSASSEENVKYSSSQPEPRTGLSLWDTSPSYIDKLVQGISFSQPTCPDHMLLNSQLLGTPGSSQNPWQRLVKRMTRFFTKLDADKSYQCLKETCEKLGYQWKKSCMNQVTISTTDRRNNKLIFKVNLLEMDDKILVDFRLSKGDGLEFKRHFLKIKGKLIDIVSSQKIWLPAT
How it was run: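 Colo-205 cells on coverslips treated 24 h at 4 µM. Fixed in 4% paraformaldehyde, permeabilised with 0.2% Triton X-100, held in methanol overnight at 4 °C, and blocked with 1% BSA. Stained with anti-phospho-ATM (S1981) or anti-phospho-Chk1 (1:100) for 2 h at room temperature, then FITC anti-rabbit secondary for 1 h; DAPI/PI counterstain and confocal imaging.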

COLO 205 [3] = assay: Cell cycle arrest in human COLO205 cells assessed as accumulation at G0 phase at 4 uM after 24 hrs by FACS analysis (reference value: 4.29%); format: functional
How it was run: (§2)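 Colo-205 cells seeded at […] per 60 mm dish and treated 24 h at 4 µM; TSA arm used TSA at 4 µM for 12 h. Cells trypsinised, fixed in ice-cold 70% ethanol 30 min at 4 °C, RNase 1 mg/mL 30 min at 37 °C, then propidium iodide/citrate/Triton stain. DNA content of 20,000 events read by flow cytometry; phase percentages from histograms.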

COLO 205 [4] = assay: Down regulation of topoisomerase 2beta in human COLO205 cells at 4 uM after 24 hrs by Western blotting analysis; format: functional, cell-based
How it was run: (§3)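 Colo-205 cells treated 24 h at 4 µM and lysed in ice-cold RIPA with protease inhibitors and NaF. Protein measured by Bradford; 50 µg per lane run on 12% SDS-PAGE and transferred to PVDF. Membrane blocked 2 h, primary antibody (topo-IIα/β, p21, p16, pro-caspase-3, NF-kB p65) overnight at 4 °C, HRP secondary 1:2000 for 1 h, chemiluminescence detection; β-actin as loading control. Reduced procaspase-3 taken as caspase-3 activation.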

[5] = molecular target: DNA topoisomerase 2-beta (Homo sapiens) (UniProt Q02880); assay: Inhibition of topoisomerase 2beta in human in COLO205 cells assessed as induction of double-strand DNA breaks at 4 uM after 24 hrs by gamma-H2AX staining-based Western blotting analysis; format: cell-based; settings: COLO 205
Sequence of DNA topoisomerase 2-beta (Homo sapiens) (Q02880 whole entry): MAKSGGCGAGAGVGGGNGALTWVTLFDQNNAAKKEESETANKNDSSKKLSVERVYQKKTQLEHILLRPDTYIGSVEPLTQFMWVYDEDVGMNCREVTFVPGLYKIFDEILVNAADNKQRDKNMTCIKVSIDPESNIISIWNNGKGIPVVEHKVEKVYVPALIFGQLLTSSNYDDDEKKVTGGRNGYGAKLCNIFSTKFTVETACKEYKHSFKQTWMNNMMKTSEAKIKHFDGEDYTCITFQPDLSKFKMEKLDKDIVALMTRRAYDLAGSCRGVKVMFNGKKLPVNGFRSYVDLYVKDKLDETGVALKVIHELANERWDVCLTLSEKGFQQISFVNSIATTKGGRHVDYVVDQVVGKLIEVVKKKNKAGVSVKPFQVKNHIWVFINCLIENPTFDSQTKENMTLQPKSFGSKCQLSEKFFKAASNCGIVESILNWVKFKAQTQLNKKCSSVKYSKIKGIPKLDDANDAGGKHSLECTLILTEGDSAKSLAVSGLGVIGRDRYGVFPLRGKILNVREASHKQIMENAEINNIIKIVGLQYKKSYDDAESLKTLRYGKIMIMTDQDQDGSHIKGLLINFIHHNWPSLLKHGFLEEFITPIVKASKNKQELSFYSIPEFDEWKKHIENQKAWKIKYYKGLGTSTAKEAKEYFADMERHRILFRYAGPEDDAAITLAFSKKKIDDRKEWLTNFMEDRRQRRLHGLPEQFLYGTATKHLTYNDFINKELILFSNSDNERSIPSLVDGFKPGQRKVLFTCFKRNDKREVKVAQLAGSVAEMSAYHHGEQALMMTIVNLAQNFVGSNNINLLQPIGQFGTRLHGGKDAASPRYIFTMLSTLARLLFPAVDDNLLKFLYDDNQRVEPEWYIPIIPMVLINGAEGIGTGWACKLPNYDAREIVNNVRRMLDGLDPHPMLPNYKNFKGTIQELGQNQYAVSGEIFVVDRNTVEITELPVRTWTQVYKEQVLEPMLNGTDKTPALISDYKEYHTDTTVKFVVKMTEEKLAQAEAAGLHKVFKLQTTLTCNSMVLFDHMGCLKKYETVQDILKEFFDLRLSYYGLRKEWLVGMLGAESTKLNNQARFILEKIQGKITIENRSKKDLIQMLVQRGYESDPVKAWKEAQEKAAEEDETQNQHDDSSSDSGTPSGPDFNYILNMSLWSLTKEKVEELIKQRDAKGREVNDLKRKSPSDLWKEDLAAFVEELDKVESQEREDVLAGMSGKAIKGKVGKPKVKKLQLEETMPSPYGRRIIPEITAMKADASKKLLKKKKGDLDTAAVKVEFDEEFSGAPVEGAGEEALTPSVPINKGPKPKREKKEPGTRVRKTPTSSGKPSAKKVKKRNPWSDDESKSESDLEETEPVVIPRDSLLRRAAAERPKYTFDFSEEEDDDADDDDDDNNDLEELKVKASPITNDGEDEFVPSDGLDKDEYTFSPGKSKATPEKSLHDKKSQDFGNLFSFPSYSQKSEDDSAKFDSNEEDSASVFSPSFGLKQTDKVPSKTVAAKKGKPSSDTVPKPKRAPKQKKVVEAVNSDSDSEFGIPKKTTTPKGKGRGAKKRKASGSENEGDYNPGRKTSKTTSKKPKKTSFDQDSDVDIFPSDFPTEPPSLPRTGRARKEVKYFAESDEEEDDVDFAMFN
How it was run: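 Colo-205 cells treated 24 h at 4 µM. Double-strand breaks detected with anti-phospho-Ser139 H2AX antibody, both by immunofluorescence staining and by Western blot, with β-actin as loading control.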

COLO 205 [6] = assay: Growth inhibition of human COLO205 cells after 48 hrs by sulforhodamine B assay; format: functional; settings: COLO 205, 48 h; how it was run: as §1
COLO 205 [7] = assay: Cell cycle arrest in human COLO205 cells assessed as accumulation at G1 phase at 4 uM after 24 hrs by FACS analysis (reference value: 60.89%); format: functional; how it was run: as §2
[8] = Growth inhibition of human DWD cells after 48 hrs by sulforhodamine B assay; format: functional; how it was run: as §1
COLO 205 [9] = assay: Down regulation of topoisomerase 2alpha in human COLO205 cells at 4 uM after 24 hrs by Western blotting analysis; format: functional, cell-based; how it was run: as §3

## COc1cc([C@@H]2c3cc4c(cc3[C@@H](O[C@@H]3O[C@@H]5CO[C@@H](C)O[C@H]5[C@H](O)[C@H]3O)[C@H]3COC(=O)[C@H]23)OCO4)cc(OC)c1O [ETOPOSIDE]
[1]
  inhibition: 100%
HOP-62
  GI50: 800 nM
[2]
  Activity: Active
COLO 205 [3]
  Activity: 5.95%
COLO 205 [4]
  Activity: Active
[5]
  inhibition: Active
COLO 205 [6]
  GI50: 130 nM
COLO 205 [7]
  Activity: 12.82%
[8]
  GI50: 620 nM

## COC(=O)c1sccc1S(=O)(=O)N[C@@H]1c2cc3c(cc2[C@@H](c2cc(OC)c(OC)c(OC)c2)[C@H]2C(=O)OC[C@@H]21)OCO3
HOP-62
  GI50: 40 nM
[2]
  Activity: Active
COLO 205 [3]
  Activity: 23.94%
[5]
  inhibition: 50%
COLO 205 [6]
  GI50: 40 nM
COLO 205 [7]
  Activity: 27.43%
[8]
  GI50: 40 nM
COLO 205 [9]
  Activity: Active
